5 molecules from ChEMBL document CHEMBL1148102, “New chlorinated diphenyl ethers from an Aspergillus species” (J Nat Prod, 2002) can be followed below.

For one experiment, the target named is T1, Endothelin-1 receptor (Rattus norvegicus, UniProt P26684).
T1 sequence (P26684 whole entry): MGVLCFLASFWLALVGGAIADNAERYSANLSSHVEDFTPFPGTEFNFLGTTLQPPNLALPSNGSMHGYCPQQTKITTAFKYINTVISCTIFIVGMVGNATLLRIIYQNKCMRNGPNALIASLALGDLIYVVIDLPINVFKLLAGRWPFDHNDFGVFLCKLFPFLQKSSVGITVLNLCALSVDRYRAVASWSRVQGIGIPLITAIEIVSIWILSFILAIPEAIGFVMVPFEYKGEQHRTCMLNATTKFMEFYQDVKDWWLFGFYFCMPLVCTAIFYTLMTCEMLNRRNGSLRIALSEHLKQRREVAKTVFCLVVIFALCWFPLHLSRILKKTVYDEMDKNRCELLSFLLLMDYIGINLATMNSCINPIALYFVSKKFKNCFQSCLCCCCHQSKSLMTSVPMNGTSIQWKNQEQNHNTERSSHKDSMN
The experiment in a line: Displacement of endothelin-1 from ETA receptor in rat A10 cells. It counts as cell-based.

In the next experiment the test system is Escherichia coli. The experiment in a line: Antimicrobial activity against Escherichia coli at <200 ppm. It counts as functional, organism-based.
For a further experiment, the system named is Gaeumannomyces tritici. In words: Antimicrobial activity against Gaeumannomyces graminis var. tritici at <200 ppm. The experiment is classed as functional, organism-based. The essentials:
(§1)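 Antifungal test by the dialysis membrane overlay technique against the phytopathogenic fungus. Compounds were assessed at concentrations below 200 ppm.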

A further experiment relates to Rhizoctonia solani. The experiment in a line: Antimicrobial activity against Rhizoctonia solani at <200 ppm. It counts as functional, organism-based. The method in brief:
as §1

In another experiment the test system is Caenorhabditis elegans. The experiment in a line: Antinematodal activity against Caenorhabditis elegans after 16 to 24 hrs. It counts as functional. The essentials:
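Model nematode C. elegans exposed to compounds in a bioassay. Lethality was scored over 16-24 h and reported as the concentration in ppm lethal to 90% (LD90) or 50% (LD50) of worms.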

Structures are written as SMILES. pIC50: −log10 of the molar value. In brackets after ≈: the same amount, converted by molar mass. Activity calls are given as the source filed them. The calls are words filed in the database; no cut-off is given here.

As for `COC(=O)c1cc(O)cc(OC)c1Oc1cc(C)cc(O)c1C(=O)O` [ASTERRIC ACID], the negative-log IC50 (pIC50) on Endothelin-1 receptor is 5.00. Also, the outcome in the experiment on Escherichia coli, in the experiment with Gaeumannomyces tritici and in the experiment on Rhizoctonia solani was inactive. Further, in the experiment on Caenorhabditis elegans, the LD90 was 50 ppm.

For `COC(=O)c1cc(O)cc(OC)c1Oc1cc(C)cc(O)c1C(=O)OC` [METHYL ASTERRATE], the result in the experiment on Escherichia coli, in the experiment with Gaeumannomyces tritici and in the experiment on Rhizoctonia solani was inactive. Further, in the experiment on Caenorhabditis elegans, the LD90 amounted to 75 ppm.

With `COC(=O)c1cc(O)cc(OC)c1Oc1cc(C)c(Cl)c(O)c1C(=O)OC` [METHYL CHLOROASTERRATE], the outcome in the experiment on Escherichia coli, with Gaeumannomyces tritici and with Rhizoctonia solani was inactive. Moreover, the LC50 in the experiment with Caenorhabditis elegans (Caenorhabditis elegans, read-out: LD50 (the source's name)) was found to be 100 µg/mL (≈ 252 µM).

As to `COC(=O)c1cc(O)cc(OC)c1Oc1c(Cl)c(C)c(Cl)c(O)c1C(=O)OC` [METYL DICHLOROASTERRATE], the outcome with Escherichia coli, with Gaeumannomyces tritici and in the experiment on Rhizoctonia solani was inactive. The molecule further showed an LD90 in the experiment with Caenorhabditis elegans of 75 ppm.

As to `COC(=O)c1cc(O)cc(OC)c1C(=O)c1c(O)cc(C)cc1O` [SULOCHRIN], the outcome with Escherichia coli, in the experiment on Gaeumannomyces tritici and in the experiment with Rhizoctonia solani was inactive. Moreover, the LD90 in the experiment on Caenorhabditis elegans is 50 ppm.
